Where “and” joins values, the source holds several entries; their conditions need not be identical. Equal values may be shown once.
Tests used:
HeLa = experiment: MTT cell proliferation inhibition assay; format: cell-based; details: Homo sapiens, 72 h
JEG3 = experiment: MTT cell proliferation inhibition assay; format: cell-based; details: Homo sapiens, JEG-3, 72 h
[1] = Pharmacokinetics after oral administration in rats; format: in vivo, Sprague-Dawley rats; details: 0.06 mmol/kg
HCT116 = experiment: MTT cell proliferation inhibition assay; format: cell-based; details: Homo sapiens, HCT-116, 72 h
HCT116 tumor = experiment: HCT116 xenograft tumor model in BALB/c nude mice; format: in vivo; details: dose 0.036 mmol/kg/d, daily injection for 21 days
How it was run: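 Nude mice given 5 × 10^5 viable HCT116 cells subcutaneously in the right flank. Daily injections into the left hypogastrium for 21 days. Test compound at 0.006, 0.012 or 0.018 mmol/kg/d. Comparators: 5-FU 0.036 mmol/kg/d and an uncrystallised 3:1 mix (5-FU 0.036 + NCM 0.012 mmol/kg/d), plus blank control. Mice euthanised; tumours weighed and examined by H&E (×100). TGI = (mean control weight − mean treated weight)/mean control weight.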

[2] = Solubility in water by UV-visible spectrophotometry; format: physicochemical
Hep G2 = experiment: MTT cell proliferation inhibition assay; format: cell-based; details: Homo sapiens, HepG2, 72 h
SMMC7721 = experiment: MTT cell proliferation inhibition assay; format: cell-based; details: Homo sapiens, SMMC-7721, 72 h
Acute toxicity study = format: in vivo; details: for Nd (number of dead animals) / R (%) = Nd/Ni: Ni 10; for LD50: in vivo, acute toxicity
[3] = Sprague-Dawley, rat, plasma, po
[4] = dose 122.2/0.86 (mg/kg)/(mmol/kg)
[5] = dose 133.4/1.03 (mg/kg)/(mmol/kg)
[6] = dose 158.5/1.22 (mg/kg)/(mmol/kg)

Question: For O=c1[nH]cc(F)c(=O)[nH]1 [5-FU, 5-Fluorouracil], which IC50 (HeLa) is on record?
Answer: 7.96 µM

Question: What about the IC50 (JEG3) of the same compound?
Answer: 2.18 µM

Question: And the AUC(0-inf) [1, 3]?
Answer: 5.07 ± 0.104 µM·h

Question: What about the AUC(0-t) [1, 3] of the same compound?
Answer: 4.93 ± 0.076 µM·h

Question: What about the CL/F [1, 3] of the same compound?
Answer: 197 mL/min/kg

Question: And the Cmax [1, 3]?
Answer: 7.99 ± 0.375 µM

Question: What about the Tmax [1, 3] of the same compound?
Answer: 20 min

Question: What about the half-life [1, 3] of the same compound?
Answer: 18.1 ± 3.72 min

Question: And the V1/F ([1]; oral, SD rats, n = 8)?
Answer: 2.783 ± 0.915 L/kg

Question: And the t1/2α ([1]; oral, SD rats, n = 8)?
Answer: 3.84 ± 0.78 min

Question: What about the IC50 (HCT116) of the same compound?
Answer: 0.0325 µM

Question: What about the “TGI (tumor growth inhibition)” value (HCT116 tumor) of the same compound?
Answer: 21.8%

Question: What about the “W̅ average tumor growth weight” value (HCT116 tumor) of the same compound?
Answer: 0.65 ± 0.10 g

Question: And the solubility at 24 h [2]?
Answer: 10500 µg/mL and 80000 µM

Question: And the IC50 (Hep G2)?
Answer: 3.86 µM

Question: What about the IC50 (SMMC7721) of the same compound?
Answer: 18.9 µM

Question: And the “probit (P + 5)” value (Acute toxicity study; [4])?
Answer: 3.720

Question: What about the “Nd (number of dead animals)” value (Acute toxicity study; [4]) of the same compound?
Answer: 1

Question: What about the “R (%) = Nd/Ni” value (Acute toxicity study; [4]) of the same compound?
Answer: 10%

Question: What about the “probit (P + 5)” value (Acute toxicity study; [5]) of the same compound?
Answer: 5.520

Question: What about the “Nd (number of dead animals)” value (Acute toxicity study; [5]) of the same compound?
Answer: 7

Question: And the “R (%) = Nd/Ni” value (Acute toxicity study; [5])?
Answer: 70%

Question: What about the “probit (P + 5)” value (Acute toxicity study; [6]) of the same compound?
Answer: 6.28

Question: And the “Nd (number of dead animals)” value (Acute toxicity study; [6])?
Answer: 9

Question: What about the “R (%) = Nd/Ni” value (Acute toxicity study; [6]) of the same compound?
Answer: 90%

Question: And the LD50 (Acute toxicity study; LD50 95% confidence interval)?
Answer: 380 to 2630 µmol/kg

Question: What about the LD50 (Acute toxicity study; LD50 (median lethal dose)) of the same compound?
Answer: 1000 µmol/kg
